Measured values published in PubChem BioAssay AID624363 (Broad Institute, 2012).
The source made the active and inactive calls.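 Rule for the calls: active = in every test run, a falling-signal curve whose half-maximal concentration is at most twice the top tested dose; inconclusive = runs disagree, flat fit at 30 to 70% inhibition, or poor fit; inactive = every test run inactive.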

System: SK-MEL-5 TRPM1 promoter luciferase reporter, 24 h
Test: inhibitors of MITF-driven TRPM1 reporter, dose response, cell-based, SK-MEL-5, luciferase, dry powder, set 5 (AID 624363)
Settings: not given
Summary of the method: (§1)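 Assay system: SK-MEL-5 melanoma line with stable TRPM1 promoter–luciferase reporter; buffer or medium: phenol red-free DMEM, 10% FBS; compound: pin-transferred compounds; incubation: compound exposure 24 h at 37 °C, one day after plating; detection: SteadyGlo luciferase luminescence after 5 min at room temperature; control set: parthenolide 27 µM positive control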

Structure (SMILES)	AC50
O=C1C(NS(=O)(=O)c2cccs2)=C(N2CCCCC2)C(=O)c2ccccc21	22.1 µM

System: not listed separately
Test: as above
Settings: SK-MEL-5 TRPM1 promoter luciferase reporter, 24 h; at 35 µM (top of the series)
Summary of the method: as §1

Structure (SMILES)	activity change, negative = inhibition
COc1ccc(C2=C(NC(=O)c3ccc4ccccc4c3)C(=O)c3ccccc3C2=O)cc1	-15.2% (inactive)
COc1ccc(C2=C(NC(=O)c3ccc(OC)cc3-c3cccc(OC)c3)C(=O)c3ccccc3C2=O)cc1	-14.7% (inactive)
O=C(NC1=C(N2CCN(c3ccccc3)CC2)C(=O)c2ccccc2C1=O)c1ccccc1	-32.8% (inactive)
O=C1C(NS(=O)(=O)c2ccc(Br)cc2)=C(N2CCN(c3ccccc3)CC2)C(=O)c2ccccc21	-44.3% (inactive)
O=C(NC1=C(c2ccc(Oc3ccccc3)cc2)C(=O)c2ccccc2C1=O)c1ccccc1	-5.77% (inactive)
C=CCNC1=C(NCC=C)C(=O)c2ccccc2C1=O	-12.8% (inactive)
